15 compounds from PubChem BioAssay can be followed below.

Active and inactive are the calls of the source.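 Rule for the calls, unless noted: active = viability at or under a set limit in both replicates, limit being median viability minus 3 SD (cut at about 48% in these data, passing the limit was not always enough); inconclusive = at or under the limit in just one replicate; inactive = at or above the limit in both replicates.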

The nature of test [1]: reducers of endogenous Her2 protein level, primary screen, SKBR3 breast tumor cells, AlphaScreen, ATP viability (AID 461;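 active = Her2 level under about 52% in both replicate screens, with viability over 70% of control, limit read from the data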;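 for Her2 level: lower value means less Her2 protein in the cells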;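 for viability: percent of carrier control wells set as 100% viability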). As to conditions: 18-24 h, measured here: SKBR3 viability, ATP luminescence, at 10 µM.
Test [2] has as its target Receptor tyrosine-protein kinase erbB-2 (Homo sapiens) (UniProt P04626). Described as above. The note with it: 18-24 h, at 10 µM, stronger effect = lower value.
Test [3] is described as follows: SK-BR-3 cell growth inhibitors, pilot screen, 24 h, human (AID 572;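 active = viability at or below 10% of carrier control in both of two separate runs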;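 note: compound exposure lasted between 18 and 24 h rather than exactly 24 h; 100% = carrier-treated control wells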). The note with it: SK-BR-3 viability, CellTiter-Glo luminescence, at 10 µM, stronger effect = lower value. On the technique in general: Cellular ATP, detected with luciferase, serves as a proxy for viable cell number.
Test [4] is described as follows: HUVEC growth inhibition – cell-based, human, primary screen (AID 575;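 active = viability at or below 30% in both replicate assays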;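 note: 100% = median of untreated cell wells with 0.1% DMSO on each plate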). The note with it: HUVEC proliferation, CellTiter-Glo luminescence, 72 h; at 10 µM; stronger effect = lower value. In outline:
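Material: primary human umbilical vein endothelial cells / Schedule: 72 h exposure, 37 °C, 5% CO2, 30 min RT equilibration / Signal: ATP-based CellTiter-Glo luminescent read / Read-out basis: percent of median DMSO-control luminescence / Control set: 32 DMSO-only cell-control wells (high), 32 MePR drug-control wells (low) per plate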

A short description of test [5]: growth inhibitors of H69AR lung tumor, primary screen, human, duplicate replicates (AID 580).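 Note: 100% = mean luminescence of untreated wells and 0% = no signal.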 As to conditions: H69AR lung tumor cells viability, ATP luminescence, 72 h; at 10 µM; stronger effect = lower value.
A short description of test [6]: reversal of MRP1-mediated doxorubicin resistance, pilot screen, H69AR cells, doxorubicin co-treatment (AID 601;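 active = viability loss from added drug above about 55%, and viability with drug at most 40%, in both replicates, limit read from the data, passing the limit was not always enough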). As to conditions: CellTiter-Glo, 72 h, at 10 µM; for differential viability (reversal): stronger effect = higher value.
The nature of test [7]: 384-well plate pilot, post-Golgi transport modulator project, inhibition of yeast transport mutant growth (AID 636; in the data active = inhibition above about 31%). The note with it: absorbance 615 nm, about 18 h, stronger effect = higher value.
The nature of test [8]: growth suppression of yeast trafficking mutant, preliminary HTS, modulators of trafficking downstream of Golgi apparatus project, 1536-format plate, OD 615 nm (AID 637; in the data active = inhibition above about 30%). The note with it: yeast transport mutant growth, absorbance 615 nm, 18 h; stronger effect = higher value.
[9] abbreviates: H69AR cells + 2 uM doxorubicin, measured here: viability with 2 uM doxorubicin, stronger effect = lower value.
Where [10] appears, read: H69AR cells, compound alone cytotoxicity.

Sequence of Receptor tyrosine-protein kinase erbB-2 (Homo sapiens) (P04626 whole entry, looked up): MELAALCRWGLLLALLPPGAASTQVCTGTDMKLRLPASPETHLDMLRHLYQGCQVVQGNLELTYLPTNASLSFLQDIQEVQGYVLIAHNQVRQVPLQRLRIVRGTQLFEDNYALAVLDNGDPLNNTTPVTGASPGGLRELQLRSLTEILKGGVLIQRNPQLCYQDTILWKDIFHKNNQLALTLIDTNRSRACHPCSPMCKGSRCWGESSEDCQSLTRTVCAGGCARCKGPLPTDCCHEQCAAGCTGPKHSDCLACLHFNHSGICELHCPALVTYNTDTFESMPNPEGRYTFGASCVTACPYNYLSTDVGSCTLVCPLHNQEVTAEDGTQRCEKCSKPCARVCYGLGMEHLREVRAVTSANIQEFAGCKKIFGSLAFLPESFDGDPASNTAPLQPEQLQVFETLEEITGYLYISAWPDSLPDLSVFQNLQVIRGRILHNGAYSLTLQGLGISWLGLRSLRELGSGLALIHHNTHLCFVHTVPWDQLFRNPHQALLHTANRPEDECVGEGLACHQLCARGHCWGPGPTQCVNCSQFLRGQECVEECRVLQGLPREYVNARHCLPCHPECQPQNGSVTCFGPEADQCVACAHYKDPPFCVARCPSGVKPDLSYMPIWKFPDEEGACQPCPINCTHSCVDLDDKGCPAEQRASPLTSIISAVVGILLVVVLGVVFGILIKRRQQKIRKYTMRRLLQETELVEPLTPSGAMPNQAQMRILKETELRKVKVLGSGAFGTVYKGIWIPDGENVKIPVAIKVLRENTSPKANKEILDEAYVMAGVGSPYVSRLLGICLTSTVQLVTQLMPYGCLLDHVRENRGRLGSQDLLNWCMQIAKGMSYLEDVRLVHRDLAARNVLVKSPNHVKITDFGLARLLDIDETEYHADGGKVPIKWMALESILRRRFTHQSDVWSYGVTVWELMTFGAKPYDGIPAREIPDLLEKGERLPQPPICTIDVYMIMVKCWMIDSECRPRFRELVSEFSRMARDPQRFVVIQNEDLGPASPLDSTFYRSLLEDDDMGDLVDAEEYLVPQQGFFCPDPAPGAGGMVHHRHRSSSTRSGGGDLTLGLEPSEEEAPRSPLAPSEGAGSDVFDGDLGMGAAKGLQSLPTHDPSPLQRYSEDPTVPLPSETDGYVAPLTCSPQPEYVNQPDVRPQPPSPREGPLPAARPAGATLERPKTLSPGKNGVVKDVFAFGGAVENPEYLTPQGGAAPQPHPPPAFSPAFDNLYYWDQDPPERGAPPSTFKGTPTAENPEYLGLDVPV

As for `CCOC(=O)CC1(CC(=O)OCC)NC(=O)c2c(C)sc(C(=O)OCC)c2N1`, the viability (usually a read-out of living cells in per cent, often relative to untreated cells) is 92% in test [1]; 92% (inactive) in test [3]; 71.4% (inactive) in test [4]; 101% (inactive) in test [5]; 95.3% in test [6] (setting [9]); 101% in test [6] (setting [10]). For the same compound, the Her2 level in test [2] is 93% (inactive). Further, the differential viability (reversal) in test [6] (H69AR cells + 2 uM doxorubicin) is 5.26% (inactive). Moreover, the inhibition (as a rule, the relative decrease from the control value, in per cent) in test [7] is -1.05% (inactive); in test [8] it was 6.39% (inactive).

`COCCn1c(=O)[nH]c2cc(C(=O)NCc3cccnc3)ccc2c1=O`: the viability in test [1] was 89.5%; in test [3], 89.5% (inactive); in test [4], 107% (inactive); in test [5], 97.9% (inactive); in test [6] (setting [9]), 93.6%; in test [6] (setting [10]), 97.9%. For the same compound, the Her2 level in test [2] is 88.5% (inactive). Besides, the differential viability (reversal) in test [6] (H69AR cells + 2 uM doxorubicin) is 4.27% (inactive). Besides, the inhibition in test [7] was -7.57% (inactive); in test [8], 1.17% (inactive).

Regarding `Cc1ccc(S(=O)(=O)N2CCC(C(=O)N[C@@H](Cc3ccccc3)C(=O)O)CC2)cc1`, the viability is 104% in test [1]; 104% (inactive) in test [3]; 108% (inactive) in test [4]; 86.9% (inactive) in test [5]; 77.1% in test [6] (setting [9]); 86.9% in test [6] (setting [10]). Besides, the Her2 level in test [2] is 174% (inactive). Moreover, the differential viability (reversal) in test [6] (H69AR cells + 2 uM doxorubicin) is 9.85% (inactive). Besides, the inhibition was -4.27% (inactive) in test [7] and -6.13% (inactive) in test [8].

For `CCCCc1cc(=O)oc2cc(C)cc(OC(C)C(=O)O)c12` (stereo not given), the viability is 116% in test [1]; 116% (inactive) in test [3]; 109% (inactive) in test [4]; 104% (inactive) in test [5]; 95.8% in test [6] (setting [9]); 104% in test [6] (setting [10]). Further, the Her2 level in test [2] was 115% (inactive). Further, the differential viability (reversal) in test [6] (H69AR cells + 2 uM doxorubicin) is 8.19% (inactive). The inhibition is -2.3% (inactive) in test [7] and -7.17% (inactive) in test [8].

Consider `O=P(O)(O)c1ccccc1OCCOCCOc1ccccc1P(=O)(O)O`, for which the viability in test [1] was 101%; in test [3], 101% (inactive); in test [4] it was 111% (inactive); in test [5], 92% (inactive); in test [6] (setting [9]), 86.1%; in test [6] (setting [10]), 92%. Moreover, the Her2 level in test [2] was 89.5% (inactive). In test [6] (H69AR cells + 2 uM doxorubicin), the differential viability (reversal) was 5.91% (inactive). Moreover, the inhibition is -6.08% (inactive) in test [7] and 0.5% (inactive) in test [8].

Regarding `Cc1cc(C)nc(SCC(=O)Nc2ccc(S(=O)(=O)Nc3nccs3)cc2)n1`, the viability is 110% in test [1]; 110% (inactive) in test [3]; 97.4% (inactive) in test [4]; 95.7% (inactive) in test [5]; 91% in test [6] (setting [9]); 95.7% in test [6] (setting [10]). In addition, in test [2], the Her2 level was 107% (inactive). Also, the differential viability (reversal) in test [6] (H69AR cells + 2 uM doxorubicin) is 4.67% (inactive). The inhibition was -1.76% (inactive) in test [7] and 5.9% (inactive) in test [8].

Take `CCN(Cc1cc2ccccc2[nH]c1=O)S(=O)(=O)c1ccccc1`: the viability in test [1] is 110%; in test [3] it was 110% (inactive); in test [4], 98.4% (inactive); in test [5] it was 87.1% (inactive); in test [6] (setting [9]), 99.8%; in test [6] (setting [10]), 87.1%. Besides, the Her2 level in test [2] was 112% (inactive). Besides, the differential viability (reversal) in test [6] (H69AR cells + 2 uM doxorubicin) was -12.7% (inactive). The inhibition in test [7] was -4.59% (inactive); in test [8], -2.38% (inactive).

Regarding `Nn1c(SCC(=O)Nc2ccc3c(c2)OCCO3)nnc1C(F)(F)F`, the viability in test [1] is 88.5%; in test [3], 88.5% (inactive); in test [4] it was 88.3% (inactive); in test [5] it was 80.9% (inactive); in test [6] (setting [9]), 88.8%; in test [6] (setting [10]), 80.9%. Also, the Her2 level in test [2] was 78.5% (inactive). Also, in test [6] (H69AR cells + 2 uM doxorubicin), the differential viability (reversal) is -7.85% (inactive). Moreover, the values for the inhibition in test [7] and in test [8] were -2.5% (inactive) and 1.27% (inactive), respectively.

Consider `COC(=O)c1cccc(Oc2nc3c(c(=O)n(C)c(=O)n3C)n2C(C)C)c1`, for which the viability was 80.5% in test [1]; 80.5% (inactive) in test [3]; 79.6% (inactive) in test [4]; 79.6% (inactive) in test [5]; 101% in test [6] (setting [9]); 79.6% in test [6] (setting [10]). Besides, the Her2 level in test [2] was 84% (inactive). For the same compound, the differential viability (reversal) in test [6] (H69AR cells + 2 uM doxorubicin) was -20.9% (inactive). The figures for the inhibition in test [7] and in test [8] were -2.93% (inactive) and 2% (inactive), respectively.

As for `Cc1cc2ncn(C(=O)c3c(-c4ccccc4)noc3C)c2cc1C`, the viability in test [1] is 102%; in test [3], 102% (inactive); in test [4] it was 76.8% (inactive); in test [5] it was 81.8% (inactive); in test [6] (setting [9]) it was 77.7%; in test [6] (setting [10]), 81.8%. The Her2 level in test [2] was 110% (inactive). Also, the differential viability (reversal) in test [6] (H69AR cells + 2 uM doxorubicin) is 4.1% (inactive). For the same compound, the values for the inhibition in test [7] and in test [8] were 0.13% (inactive) and -6.23% (inactive), respectively.

Take `CC1CN(c2nc3ccccn3c(=O)c2/C=C(\C#N)S(=O)(=O)c2ccccc2)CC(C)O1` (stereo not given): the viability in test [1] was 93.5%; in test [3], 93.5% (inactive); in test [4] it was 96.3% (inactive); in test [5] it was 90% (inactive); in test [6] (setting [9]), 31%; in test [6] (setting [10]), 90%. In addition, the Her2 level in test [2] was 106% (inactive). Further, the differential viability (reversal) in test [6] (H69AR cells + 2 uM doxorubicin) is 59% (active). For the same compound, the inhibition in test [7] is -0.53% (inactive); in test [8] it was -14.4% (inactive).

For the compound `Cc1ccc(-n2c(=O)c3sccc3n(CC(=O)NCc3ccco3)c2=O)cc1`, the viability was 107% in test [1]; 107% (inactive) in test [3]; 96.5% (inactive) in test [4]; 99% (inactive) in test [5]; 91.4% in test [6] (setting [9]); 99% in test [6] (setting [10]). Besides, the Her2 level in test [2] is 102% (inactive). Further, in test [6] (H69AR cells + 2 uM doxorubicin), the differential viability (reversal) was 7.63% (inactive). The inhibition in test [7] was -5.53% (inactive); in test [8], -2.91% (inactive).

As to `CCC(=O)N1CCc2cc(S(=O)(=O)CCC(=O)Nc3ccc(F)c(F)c3)ccc21`, the viability in test [1] was 104%; in test [3] it was 104% (inactive); in test [4] it was 97.3% (inactive); in test [5] it was 92.3% (inactive); in test [6] (setting [9]) it was 82.1%; in test [6] (setting [10]), 92.3%. The Her2 level in test [2] is 160% (inactive). Also, the differential viability (reversal) in test [6] (H69AR cells + 2 uM doxorubicin) is 10.2% (inactive). In addition, the results for the inhibition in test [7] and in test [8] were 0.13% (inactive) and -6% (inactive), respectively.

Regarding `CC(=O)Nc1c(O)nc(SCC(=O)Nc2nnc(CC(C)C)s2)[nH]c1=O`, the viability in test [1] was 86.5%; in test [3], 86.5% (inactive); in test [4] it was 98.2% (inactive); in test [5], 93.6% (inactive); in test [6] (setting [9]), 102%; in test [6] (setting [10]) it was 93.6%. Further, in test [2], the Her2 level was 99.5% (inactive). Also, the differential viability (reversal) in test [6] (H69AR cells + 2 uM doxorubicin) is -8.89% (inactive). Also, the inhibition in test [7] was 3.2% (inactive); in test [8], 22.4% (inactive).

With `Cc1cc2c(c(=O)o1)C(Cc1ccccc1)C(C#N)=C(N)O2` (stereo not given), the viability in test [1] was 94%; in test [3], 94% (inactive); in test [4] it was 87.2% (inactive); in test [5] it was 98.7% (inactive); in test [6] (setting [9]), 77.2%; in test [6] (setting [10]) it was 98.7%. In addition, in test [2], the Her2 level is 96% (inactive). In test [6] (H69AR cells + 2 uM doxorubicin), the differential viability (reversal) is 21.6% (inactive). Besides, the results for the inhibition in test [7] and in test [8] were 1.45% (inactive) and 1.8% (inactive), respectively.
